Tb hexokinase – T. brucei hexokinase 1 inhibition; recombinant TbHK1, G6PDH-coupled NADH A340; inhibition, % at 10 µM; hit rate 0.11% among 220,000; AID 1430;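 active = inhibition of 50% or more in the single-dose primary screen; inactive = inhibition below 50%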
HKDC1 inh – blocks human hexokinase HKDC1 activity. inhibition, % at 20 µM. Q2TB90. hit rate 0.16% among 340,000. recombinant HKDC1, G6PDH/diaphorase resazurin coupled fluorescence. AID 493160;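 active = inhibition above about 35% when tested at 20 µM, limit read from the data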;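 note: plate controls were DMSO wells with enzyme for no effect and DMSO wells lacking enzyme for full effect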
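Assay system: recombinant HKDC1 hexokinase; detection: coupled resazurin fluorescence, excitation 525 nm, emission 613 nm; benchmarks: DMSO-plus-enzyme-mix negative control, buffer-substituted positive control; compound dosing: single 20 µM dose; schedule: 90 min at room temperature in dark; also added: glucose plus 1 mM ATP as hexokinase substrates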
PfGluPho inh – PfG6PD (Plasmodium falciparum) enzyme inhibition; PfGluPho enzyme, NADPH resazurin-diaphorase fluorescence; inhibition, % at 20 µM; hit rate 0.78% among 350,000; AID 504690;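 active = inhibition reaching at least a set limit at 20 µM in the primary screen, cut at about 59% in these data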;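 note: 0% = DMSO wells with substrate and 100% = DMSO wells lacking glucose-6-phosphate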
EP2 modulator – modulates human prostaglandin E2 receptor EP2 signaling; P43116; EP2-expressing cells, cAMP HTRF FRET, PGE2 co-stimulation; induction, % at 25 µM; hit rate 0.83% among 260,000; AID 940;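 active = compounds whose cAMP rise, as percent of the full-agonist control response, exceeds 60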;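 note: rat C6 glioma line stably carrying human EP2 under a CMV promoter; the protocol text gives 20 µM as final concentration; 100% = response of wells given 1 µM PGE2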
Target sequence (P43116 whole entry, looked up): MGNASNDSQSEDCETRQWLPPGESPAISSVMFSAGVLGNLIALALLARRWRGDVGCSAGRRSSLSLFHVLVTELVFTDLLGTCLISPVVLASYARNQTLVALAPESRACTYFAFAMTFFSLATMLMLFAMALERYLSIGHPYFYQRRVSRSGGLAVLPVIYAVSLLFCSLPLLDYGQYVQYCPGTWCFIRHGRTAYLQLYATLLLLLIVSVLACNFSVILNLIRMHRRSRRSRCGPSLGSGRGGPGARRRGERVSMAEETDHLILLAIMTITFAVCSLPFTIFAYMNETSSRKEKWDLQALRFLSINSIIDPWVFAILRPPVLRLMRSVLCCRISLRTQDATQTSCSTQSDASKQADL
EP2 antag – inhibitors of human EP2 prostaglandin E2 receptor; P43116; C6 glioma cells expressing human EP2, cAMP TR-FRET; cells stimulated with saturating PGE2; inhibition, % at 25 µM; hit rate 0.52% among 260,000;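 active = percent inhibition above 40 after rounding to a whole number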;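 note: rat C6 glioma host cells with rolipram phosphodiesterase inhibitor present; the protocol text gives 20 µM as final concentration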
PHOSPHO1 inh – inhibitors of human PHOSPHO1 phosphatase; Q8TCT1; recombinant PHOSPHO1, absorbance phosphatase assay; inhibition, % at 13.3 µM; hit rate 1.1% among 290,000; AID 1565; in the data active = inhibition above about 60%
Target sequence (Q8TCT1 whole entry, looked up): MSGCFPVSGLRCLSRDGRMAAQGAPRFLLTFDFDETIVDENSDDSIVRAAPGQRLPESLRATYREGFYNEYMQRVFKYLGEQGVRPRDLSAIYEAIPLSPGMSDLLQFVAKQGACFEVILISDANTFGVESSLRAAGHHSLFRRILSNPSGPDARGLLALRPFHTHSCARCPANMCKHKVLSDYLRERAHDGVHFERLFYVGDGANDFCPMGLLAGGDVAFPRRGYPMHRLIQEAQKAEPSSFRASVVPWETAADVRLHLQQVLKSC
EP2 cAMP induct – EP2 receptor cAMP induction, counter-screens negative; shares compounds with EP2 modulator; C6 glioma EP2 cells, cAMP HTRF induction; plus low (about EC15) PGE2 agonist; calls only at 20 µM (by protocol); hit rate 47% among 1,300; AID 1080;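 active = cAMP induction above 50% in the main assay while under 30% in all four parallel counter assays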;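 note: rat C6 glioma cells stably expressing human EP2 receptor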
Starred values were filed as active, the others as inactive; i = inactive; x = no result given; + = active, no number; ! = repeats disagree. Shown are actives, neighbours in structure and some others; about 2.5% of the full set was active somewhere.

SMILES	Tb hexokinase	HKDC1 inh	PfGluPho inh	EP2 modulator	EP2 antag	PHOSPHO1 inh	EP2 cAMP induct
CCOC(=O)c1c(NC(=O)c2cccnc2)sc(C)c1C	-17	-1	8	52	13	45	+
Cc1oc2ccccc2c1CN1CCc2c(nc(N3CCCC3)[nH]c2=O)C1	x	x	x	-14	x	x	x
COc1ccc(-c2cn3cccc(C)c3n2)cc1F	4	-5	26	-42	10	10	x
O=C(NCCC1=CCCCC1)c1cccc2c1C(=O)N(C1CCCCC1)C2	-1	-3	11	85*	2	24	+
O=C(Cc1ccccc1Cl)NCCN1CCC(O)(c2ccc(F)cc2)CC1	x	x	x	-21	6	x	x
COc1ccccc1C1(O)CCN(CC(O)c2ccc(C)cc2)CC1 (stereo not given)	x	x	x	-61	3	x	x
O=C1OC(c2cc(F)c(F)cc2Cl)=N/C1=C/c1ccco1	x	x	x	-31	18	x	x
Cc1nc2nc(SCC(N)=O)[nH]c2cc1Br	-5	-3	0	-7	11	19	x
COc1cc(C2Nc3c(ccc4ccccc34)C3C=CCC32)cc(OC)c1OC (stereo not given)	x	x	x	36	10	x	x
CC(=O)N(Cc1c(C)nn(-c2ccccc2)c1Cl)c1ccc(Cl)cc1	-1	2	-7	-13	12	28	x
COc1cc2c(cc1OC)C(c1ccncc1)N(Cc1cn[nH]c1C(C)(C)C)CC2 (stereo not given)	x	x	x	-13	3	x	x
CN(C)S(=O)(=O)c1ccc(S(=O)(=O)N2CCCCCC2)cc1	x	x	x	-6	6	x	x
O=S(=O)(c1ccc(-c2nnc(SCc3nnc(-c4ccccc4)o3)o2)cc1)N1CCCC1	-6	9	-24	25	2	6	x
COc1ccccc1NC(=O)CN1CCC2(CC1)NC(=O)c1ccccc1O2	x	x	x	-24	3	x	x
Cc1cccc(C(=O)c2cnc3ccccc3c2-c2ccccc2)c1	2	6	-3	90*	8	16	+
O=c1cc(N2CCCCC2)c(-c2ccccc2)nn1Cc1ccc(F)cc1	2	7	-9	88*	7	48	+
CCC(C)(C)n1nnnc1C(c1cc2cccc(C)c2[nH]c1=O)N(Cc1ccccc1)Cc1ccco1 (stereo not given)	x	x	x	14	9	x	x
O=C1OCCC1Sc1nc2ccccc2c(=O)n1Cc1ccccc1 (stereo not given)	-4	3	-16	10	4	-1	x
O=C(CN1CCCc2ccccc21)N/N=C/c1ccccc1	-2	-4	20	-13	18	0	x
CC(C)c1nc(Cl)c(C#N)c2c1CSC(C)(C)C2	-3	1	-14	73*	5	11	+
Cn1c2ccccc2c(=O)c2c(=O)n(-c3ccc(F)cc3)c(C3CCCCC3)nc21	x	17	11	x	x	x	x
CCn1c2ccccc2c2cc([N+](=O)[O-])ccc21	0	-2	10	77*	4	-19	+
COc1ccc(C2=Nn3c(nnc3C3CCCCC3)SC2)cc1OC	-20	1	-2	77*	5	0	+
CCCOc1cccc(C2C(C(=O)c3ccc(C)o3)=C(O)C(=O)N2CCN(C)C)c1 (stereo not given)	x	x	x	8	13	x	x
O=C(CN1C(=O)N2CCN=C2c2ccccc21)N1CCN(c2ccccc2F)CC1	x	x	x	-17	4	x	x
SMILES	Tb hexokinase	HKDC1 inh	PfGluPho inh	EP2 modulator	EP2 antag	PHOSPHO1 inh	EP2 cAMP induct
COc1ccc(-c2noc(C3CCCN(S(=O)(=O)c4ccc(NC(C)=O)cc4)C3)n2)cc1 (stereo not given)	x	x	x	-69	10	x	x
COc1ccc(OC)c(C(=O)CSc2nnc(Cc3cccs3)n2CCc2ccccc2)c1	-7	3	17	66*	0	-90	+
O=c1c(C=NCc2ccccc2)c(NCc2ccccc2)nc2ccccn12	-6	0	1	80*	5	28	+
CC1(C)OC(c2ccccc2)=C/C(=C/C=Nc2ccccc2)O1	-44	1	7	66*	14	-23	i
CCc1nn(CC(=O)OC)c(=O)c2cc3sccc3n12	x	x	x	-24	9	x	x
CC(C)OC(=O)Cn1c(=O)sc2ccccc21	-5	2	-3	18	5	10	x
COc1cc2cc(CN(CCN(C)C)C(=S)NCc3ccco3)c(=O)[nH]c2cc1OC	x	x	x	-16	10	x	x
CS(=O)(=O)N1CCc2cc(C(O)CN3CCC4CCCCC4C3)ccc21 (stereo not given)	x	x	x	-19	3	x	x
CCc1nn(CC(=O)N2CCCCCC2)c(=O)c2cc3sc(C)cc3n12	x	x	x	0	x	x	x
CCc1oc2ccccc2c1C(=O)c1cc(Br)c(O)c(Br)c1	-7	3	-26	68*!	10	-4	i
CC1Cc2ccccc2N1C(=O)Cn1nc(-c2cccnc2)oc1=O (stereo not given)	x	x	x	-30	x	x	x
CCCOc1ccc(C(=O)N/N=C/c2c[nH]c3ccc(Br)cc23)cc1	x	-1	2	x	x	31	x
CC(C)CCn1c(O)c(N=NC(=O)c2ccco2)c2ccccc21	-7	-7	10	73*	1	-9	i
CCN(CC)c1ccc(/C=C2\C(=O)c3ccc(C(=O)O)cc3C2=O)cc1	6	27	-7	74*	11	-14	+
Cn1c(CNC(=O)c2ccc(Cl)c(Cl)c2)n[nH]c1=S	x	x	x	-6	11	x	x
Cc1ccnc(N2CCC(C(=O)NCCc3ccc(Cl)cc3)CC2)n1	x	x	x	14	11	x	x
N#Cc1c(NC(=O)CSc2n[nH]c(Cc3ccccc3)n2)oc(-c2ccccc2)c1-c1ccccc1	8	2	-41	77*	6	16	i
Cc1ccc2cc(C(c3nnnn3C3CCCCC3)N3CCCC(C)C3)c(=O)[nH]c2c1 (stereo not given)	x	x	x	7	9	x	x
COC(=O)c1sc2ncn(Cc3ccccc3)c(=O)c2c1C	x	x	x	-15	12	x	x
COc1cc2cc(CN(C(C)=O)C3CCCC3)c(=O)[nH]c2cc1OC	x	x	x	10	12	x	x
CC1(C)O[C@@H]2C[C@H]3[C@@H]4CCC5=CC(=O)C=C[C@]5(C)[C@@]4(F)[C@@H](O)C[C@]3(C)[C@]2(C(=O)CO)O1	-1	-2	13	6	18	4	x
CCC(C)(C)n1nnnc1C(c1cc2ccc(C)c(C)c2[nH]c1=O)N1CCN(Cc2ccccc2)CC1 (stereo not given)	x	x	x	-2	7	x	x
CCc1ccccc1NC(=S)NC1CC2CCCC(C1)N2C1CC1 (stereo not given)	x	x	x	-101	8	x	x
CCCOc1ccc(/C=N/Nc2ccc(C(=O)O)cc2)c(OCCC)c1	4	3	-6	88*	15	-85	+

Assay outcomes from PubChem BioAssay.
